Test results: ChEMBL document CHEMBL4325893, “Synthesis and antibacterial profiles of targeted triclosan derivatives” (2019)
Values after ≈ are worked out from the molar mass of the structure shown.

What was measured:
Aeromonas hydrophila = test: Antibacterial activity against Aeromonas hydrophila OCC 778 after 18 hrs; type: functional; settings: OCC 778, 18 h
Method in brief: (§1)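 Broth microdilution in Nutrient Broth No. 2; stocks in ethanol diluted to 0.01–128 µg/ml (triclosan) or 0.25–256 µg/ml (glycosides). Overnight 37 °C NB2 cultures diluted 1 in 10^4 in saline and added to the dilutions. Incubation at 37 °C with agitation, OD read every 15 min; MIC is the lowest concentration preventing any OD rise after 18 h.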

Citrobacter freundii [1] = test: Antibacterial activity against Citrobacter freundii OCC 851 after 18 hrs; type: functional; settings: OCC 851, 18 h; method in brief: as §1
Cronobacter sakazakii = test: Antibacterial activity against Cronobacter sakazakii 29544 after 18 hrs; type: functional; settings: Cronobacter sakazakii, 29544, 18 h; method in brief: as §1
Klebsiella aerogenes [2] = test: Antibacterial activity against Enterobacter aerogenes ATCC 13048 after 18 hrs; type: functional; settings: ATCC 13048, 18 h; method in brief: as §1
[3] = Antibacterial activity against Enterobacter cloacae ATCC 13047 after 18 hrs; type: functional, Enterobacter cloacae subsp. cloacae; settings: ATCC 13047, 18 h; method in brief: as §1
Escherichia coli [4] = test: Antibacterial activity against Escherichia coli ATCC 8739 after 18 hrs; type: functional; settings: ATCC 8739, 18 h; method in brief: as §1
Escherichia coli [5] = test: Antibacterial activity against Escherichia coli ATCC 10536 after 18 hrs; type: functional; settings: ATCC 10536, 18 h; method in brief: as §1
Escherichia coli [6] = test: Antibacterial activity against Escherichia coli ATCC 11775 after 18 hrs; type: functional; method in brief: as §1
Escherichia coli [7] = test: Antibacterial activity against Escherichia coli ATCC 25922 after 18 hrs; type: functional; settings: ATCC 25922, 18 h; method in brief: as §1
Escherichia coli [8] = test: Antibacterial activity against Escherichia coli ATCC 35218 after 18 hrs; type: functional; settings: ATCC 35218, 18 h; method in brief: as §1
Escherichia coli [9] = test: Antibacterial activity against Escherichia coli 700728 after 18 hrs; type: functional; settings: Escherichia coli, 700728, 18 h; method in brief: as §1
Escherichia coli [10] = test: Antibacterial activity against Escherichia coli NCTC 13216 after 18 hrs; type: functional; settings: NCTC 13216, 18 h; method in brief: as §1
Escherichia coli [11] = test: Antibacterial activity against Escherichia coli OCC 122 after 18 hrs; type: functional; settings: OCC 122, 18 h; method in brief: as §1
Escherichia hermannii = test: Antibacterial activity against Escherichia hermannii 33650 after 18 hrs; type: functional; settings: Atlantibacter hermannii, 33650, 18 h; method in brief: as §1
Hafnia alvei = test: Antibacterial activity against Hafnia alvei 13337 after 18 hrs; type: functional; settings: Hafnia alvei, 13337, 18 h; method in brief: as §1
Klebsiella aerogenes [12] = test: Antibacterial activity against Klebsiella aerogenes NCTC 8167 after 18 hrs; type: functional; settings: NCTC 8167, 18 h; method in brief: as §1
Klebsiella pneumoniae [13] = test: Antibacterial activity against Klebsiella pneumoniae ATCC 10031 after 18 hrs; type: functional; settings: ATCC 10031, 18 h; method in brief: as §1
Proteus mirabilis = test: Antibacterial activity against Proteus mirabilis ATCC 12453 after 18 hrs; type: functional; settings: ATCC 12453, 18 h; method in brief: as §1
Proteus vulgaris = test: Antibacterial activity against Proteus vulgaris OCC 195 after 18 hrs; type: functional; settings: OCC 195, 18 h; method in brief: as §1
Pseudomonas aeruginosa = test: Antibacterial activity against Pseudomonas aeruginosa ATCC 27853 after 18 hrs; type: functional; settings: ATCC 27853, 18 h; method in brief: as §1
Klebsiella pneumoniae [14] = test: Antibacterial activity against Klebsiella pneumoniae ATCC 13883 after 18 hrs; type: functional; settings: ATCC 13883, 18 h; method in brief: as §1
Citrobacter freundii [15] = test: Antibacterial activity against Citrobacter freundii 8090 after 18 hrs; type: functional; settings: Citrobacter freundii, 8090, 18 h; method in brief: as §1
Serratia marcescens = test: Antibacterial activity against Serratia marcescens OCC 217 after 18 hrs; type: functional; settings: OCC 217, 18 h; method in brief: as §1
Bacillus cereus = test: Antibacterial activity against Bacillus cereus ATCC 14579 after 18 hrs; type: functional; settings: ATCC 14579, 18 h; method in brief: as §1
Bacillus subtilis = test: Antibacterial activity against Bacillus subtilis NCTC 10073 after 18 hrs; type: functional; settings: NCTC 10073, 18 h; method in brief: as §1
Enterococcus faecalis [16] = test: Antibacterial activity against Enterococcus faecalis ATCC 29212 after 18 hrs; type: functional; settings: ATCC 29212, 18 h; method in brief: as §1
Enterococcus faecalis [17] = test: Antibacterial activity against Enterococcus faecalis ATCC 33186 after 18 hrs; type: functional; settings: ATCC 33186, 18 h; method in brief: as §1
Enterococcus faecium = test: Antibacterial activity against Enterococcus faecium ATCC 19434 after 18 hrs; type: functional; settings: ATCC 19434, 18 h; method in brief: as §1

OC[C@H]1O[C@H](Oc2cc(Cl)ccc2Oc2ccc(Cl)cc2Cl)[C@H](O)[C@@H](O)[C@@H]1O
MIC (Aeromonas hydrophila): 256 µg/mL (≈ 567 µM) | MIC (Citrobacter freundii [1]): 4 µg/mL (≈ 8.86 µM) | MIC (Cronobacter sakazakii): 8 µg/mL (≈ 17.7 µM) | MIC (Klebsiella aerogenes [2]): 8 µg/mL (≈ 17.7 µM) | MIC [3]: 1 µg/mL (≈ 2.21 µM) | MIC (Escherichia coli [4]): 2 to 8 µg/mL (≈ 4.43 to 17.7 µM) | MIC (Escherichia coli [5]): 2 to 8 µg/mL (≈ 4.43 to 17.7 µM) | MIC (Escherichia coli [6]): 2 to 8 µg/mL (≈ 4.43 to 17.7 µM) | MIC (Escherichia coli [7]): 2 to 8 µg/mL (≈ 4.43 to 17.7 µM) | MIC (Escherichia coli [8]): 2 to 8 µg/mL (≈ 4.43 to 17.7 µM) | MIC (Escherichia coli [9]): 2 to 8 µg/mL (≈ 4.43 to 17.7 µM) | MIC (Escherichia coli [10]): 2 to 8 µg/mL (≈ 4.43 to 17.7 µM) | MIC (Escherichia coli [11]): 2 to 8 µg/mL (≈ 4.43 to 17.7 µM) | MIC (Escherichia hermannii): 1 µg/mL (≈ 2.21 µM) | MIC (Hafnia alvei): 1 µg/mL (≈ 2.21 µM) | MIC (Klebsiella aerogenes [12]): 2 µg/mL (≈ 4.43 µM) | MIC (Klebsiella pneumoniae [13]): 1 µg/mL (≈ 2.21 µM) | MIC (Proteus mirabilis): 2 µg/mL (≈ 4.43 µM) | MIC (Proteus vulgaris): 4 µg/mL (≈ 8.86 µM) | MIC (Pseudomonas aeruginosa): > 256 µg/mL | MIC (Klebsiella pneumoniae [14]): 1 µg/mL (≈ 2.21 µM) | MIC (Citrobacter freundii [15]): 4 µg/mL (≈ 8.86 µM) | MIC (Serratia marcescens): > 256 µg/mL | MIC (Bacillus cereus): 128 µg/mL (≈ 283 µM) | MIC (Bacillus subtilis): 32 µg/mL (≈ 70.8 µM) | MIC (Enterococcus faecalis [16]): 128 µg/mL (≈ 283 µM) | MIC (Enterococcus faecalis [17]): 128 µg/mL (≈ 283 µM) | MIC (Enterococcus faecium): 256 µg/mL (≈ 567 µM)
